Measured values reported in ChEMBL document CHEMBL1152557, “Solution-phase parallel synthesis of substituted chalcones and their antiparasitary activity against Giardia lamblia” (Bioorg Med Chem, 2009).
≈ marks a conversion by molar mass, not a printed value. Calls of active or inactive are those of the source. The rule behind the calls is not given here.

Tests used:
Type in all cases: functional, organism-based
Staphylococcus aureus = experiment: Antimicrobial activity against Staphylococcus aureus ATCC 29213 up to 100 ug/mL by broth microdilution assay
Enterococcus faecalis = experiment: Antimicrobial activity against Enterococcus faecalis ATCC 29212 up to 100 ug/mL by broth microdilution assay
Giardia intestinalis [1] = experiment: Antigiardial activity against Giardia lamblia WB (ATCC 30957) trophozoites assessed as mild activity after 24 hrs by trypan blue assay; settings: Giardia duodenalis
Summary of the method: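 Mid-log trophozoites chilled on ice 20 min, resuspended and counted by hemocytometer; 1.5 × 10⁵ cells per well, final volume 1.5 mL, incubated 24 h at 37 °C with compound (DMSO stock diluted in medium, DMSO ≤5% v/v) at 100 µg/mL. Plates re-chilled on ice 20 min before counting. Mortality from trypan blue staining plus loss of motility. Controls: metronidazole 1–5 µg/mL, DMSO vehicle.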

Escherichia coli = experiment: Antimicrobial activity against Escherichia coli ATCC 25922 up to 100 ug/mL by broth microdilution assay
Pseudomonas aeruginosa = experiment: Antimicrobial activity against Pseudomonas aeruginosa ATCC 27853 up to 100 ug/mL by broth microdilution assay
Giardia intestinalis [2] = experiment: Antigiardial activity against Giardia lamblia WB (ATCC 30957) trophozoites after 24 hrs by trypan blue assay; settings: Giardia duodenalis; for LC50: read-out: LD50 (the source's name)
Summary of the method: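 Mid-log trophozoites, ice-chilled 20 min and counted by hemocytometer, 1.5 × 10⁵ cells per well in 1.5 mL final volume, incubated 24 h at 37 °C with compounds (DMSO stock diluted in medium, DMSO ≤5% v/v) at 100 µg/mL, then 1–100 µg/mL for selected ones. Metronidazole 1–5 µg/mL and DMSO controls. Plates ice-chilled 20 min, cells resuspended, counted. Mortality by trypan blue staining and absence of motility. IC50 and LD50 by probit analysis.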

| Compound | Activity (Staphylococcus aureus) | Activity (Enterococcus faecalis) | Activity (Giardia intestinalis [1]) | Activity (Escherichia coli) | Activity (Pseudomonas aeruginosa) | IC50 (Giardia intestinalis [2]) | LC50 (Giardia intestinalis [2]) |
| --- | --- | --- | --- | --- | --- | --- | --- |
| COc1ccc(/C=C/C(=O)c2ccc(OC)cc2)cc1 | inactive | inactive | Active | inactive | inactive | – | – |
| Cc1ccc(/C=C/C(=O)c2ccccc2)cc1 | inactive | inactive | Active | inactive | inactive | – | – |
| Cc1ccc(/C=C/C(=O)c2ccc(F)cc2)cc1 | inactive | inactive | – | inactive | inactive | 15.3 µg/mL (≈ 63.7 µM) | 9.67 µg/mL (≈ 40.2 µM) |
| COc1ccc(C(=O)/C=C/c2ccccc2F)cc1 | inactive | inactive | – | inactive | inactive | 12.7 µg/mL (≈ 49.6 µM) | 1.99 µg/mL (≈ 7.77 µM) |
| COc1ccc(/C=C/C(=O)c2ccccc2)cc1 | inactive | inactive | Active | inactive | inactive | – | – |
| Cc1ncc([N+](=O)[O-])n1CCO [METRONIDAZOLE] | – | – | – | – | – | 2.88 µg/mL (≈ 16.8 µM) | 1.63 µg/mL (≈ 9.52 µM) |
| COc1ccc(C(=O)/C=C/c2ccc(OC)cc2OC)cc1 | inactive | inactive | Active | inactive | inactive | – | – |
| COc1ccc(/C=C/C(=O)c2ccc(Cl)cc2)cc1 | inactive | inactive | Active | inactive | inactive | – | – |
| COc1ccc(C(=O)/C=C/c2ccc(Cl)cc2)cc1 | inactive | inactive | – | inactive | inactive | 15 µg/mL (≈ 55.1 µM) | 7.52 µg/mL (≈ 27.6 µM) |
| COc1ccc(C(=O)/C=C/c2ccccc2)cc1 | inactive | inactive | Active | inactive | inactive | – | – |
